# ABCG2 block = human ABCG2 inhibition, ABCB1 as counter-screen | 190,000 compounds, 0.1% hits | Q9UNQ0 | AID 1325 | inhibition, % at 6.6 µM | IgMXP3 cells, JC-1 efflux, flow cytometry;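 active means inhibition above 80%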;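 further: 0% = DMSO and 100% = nicardipine control wells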
#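 Read-out basis: Efflux inhibition in percent versus controls | Test system: ABCG2 IgMXP3 and barcoded ABCB1 CCRF-Adr cell mix | Quantity: 3 million cells/mL in well | Schedule: 10 min at 25 °C | Control set: Nicardipine as high control, DMSO as low control | Reagent: JC-1 as fluorescent efflux pump substrate | Signal: Flow cytometry of retained JC-1 fluorescence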
# ABCB1 inh = inhibitors of human ABCB1 transporter, ABCG2 counter-screen. inhibition, % at 6.6 µM. 190,000 compounds, 0.067% hits. CCRF-Adr cells, JC-1 efflux, flow cytometry; in the data active means inhibition above about 40%;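 further: 0% = vehicle and 100% = reference inhibitor; higher value means more JC-1 retained so stronger ABCB1 efflux block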
# MDM2 E3 inh = blocks human Mdm2 ubiquitin ligase activity. Q00987. cell-based MDM2 ubiquitination luciferase reporter, 2 h; 0 = plate control, 100 = twice control, blank-subtracted. signal enhancement, % at 5 µM. 210,000 compounds, 0.11% hits. AID 1230;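 active means signal enhancement of 30% or more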;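 further: luminescence tracks abundance of the self-degrading MDM2-luciferase fusion protein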
#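 test system = mammalian cells stably expressing self-ubiquitinating, self-degrading MDM2 E3–luciferase fusion | quantity = 2000 cells/well | incubation = cell settling 4 h, compound treatment 2 h, both 37 °C | signal = luminescence with SteadyLite reagent, 15 min at room temperature | evaluation = % enhancement relative to plate controls after blank subtraction | benchmarks = plate controls and plate blanks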
# Rad51 HR inh = Rad51 (human) homologous recombination inhibition. inhibition, % at 10 µM. Q06609. hRad51 DNA strand exchange, fluorescence dequenching. AID 1385. 200,000 compounds, 0.085% hits;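 active means inhibition above 40% at the single screening dose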;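 further: 0% = DMSO control wells and 100% = blanks with heterologous ssDNA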
#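 Test system – preformed human Rad51 ssDNA filaments · Reagent – Donor/quencher-labelled 47-bp dsDNA substrate · Incubation – 37 °C 15-min filament assembly, 30-min compound preincubation, 15-min exchange · Signal – FRET fluorescence dequenching, excitation 485 nm, emission 520 nm · Read-out – percent inhibition from fluorescence, normalised to plate control and blank means · Benchmarks – plate control and blank wells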
# Arbovirus anti = arbovirus infection inhibition | 200,000 compounds, 0.37% hits | arbovirus infection cell-based antiviral screen | AID 1251 | inhibition, % at 10 µM; in the data active means inhibition above about 30%
# ABCB1 single pt = inhibits human ABCB1 efflux, confirmed at single point | shares compounds with ABCG2 block | CCRF-Adr cells, JC-1 efflux, flow cytometry | inhibition, % at 6.6 µM | 270 compounds, 7% hits | AID 1451;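 active means inhibition of pump activity above 50%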;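 further: 0% = DMSO and 100% = nicardipine full pump inhibition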
# ABCG2 confirm = inhibits human ABCG2 efflux, confirmed at single point; shares compounds with ABCG2 block; IgMXP3 cells, JC-1 efflux, flow cytometry; AID 1453; 270 compounds, 6% hits; inhibition, % at 6.6 µM;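 active means inhibition above 50%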;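 further: 0% = DMSO wells and 100% = nicardipine pump inhibitor wells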
# IgMXP3 autofluor = counter-screen for ABCG2 inhibitors: compound fluorescence in IgMXP3 cells | shares compounds with ABCG2 block | compound autofluorescence 488/530 nm, flow; active compounds read high | fluorescence at 6.6 µM | 270 compounds, 30% hits | AID 1480;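 active means fluorescence in ABCG2-expressing cells above the plate's control-well mean plus 3 SD, cut at about 15 in these data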;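 further: median cell fluorescence with compound minus that of DMSO-treated control cells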
# CCRF autofluor = CCRF-Adr autofluorescence flag for ABCB1 confirmation | 270 compounds, 30% hits | fluorescence at 6.6 µM | CCRF-Adr cells, compound autofluorescence 488/530 nm, flow cytometry; active compounds read high | shares compounds with ABCG2 block;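 active means fluorescence beyond the plate control mean plus 3 SD, with a fluorescence-to-maximum score over 2, cut at about 25 in these data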
# Numbers without * were called inactive; i = inactive; . = not tested or not shown. The list is not random: actives were taken first. Their share in the collection is about 0.62%.
SMILES,ABCG2 block,ABCB1 inh,MDM2 E3 inh,Rad51 HR inh,Arbovirus anti,ABCB1 single pt,ABCG2 confirm,IgMXP3 autofluor,CCRF autofluor
O=[N+]([O-])c1cc2c(cc1/C=N/NS(=O)(=O)c1ccc(Br)cc1)OCO2,3.5,4.5,-11.1,-2.1,-5.1,.,.,.,.
CCn1c(SCc2nc3scc(-c4ccccc4)c3c(=O)[nH]2)nnc1-c1cccs1,2.5,1.1,-14.0,-16.1,0.4,.,.,.,.
O=C1NC(c2ccc(-c3ccccc3[N+](=O)[O-])o2)C(C(=O)c2ccc(F)cc2)C(O)(C(F)(F)F)N1 (configuration not stated),88.4*,1.4,-14.2,24.0,19.2,9.4,20.5,14.7*,12.8
O=C(c1ccccc1)c1ccc(N2CCOCC2)c(NC(=O)c2ccco2)c1,81.3*,3.6,1.2,-17.1,-2.5,0.4,47.5,0.46,32.9*
CC1=Nc2ccccc2/C1=C\c1nc(-c2ccccc2)oc1O,2.1,1.3,-1.1,21.0,-4.2,.,.,.,.
OC1(c2cccc(C(F)(F)F)c2)CCN(c2ccc(-c3ccccc3)nn2)CC1,92.6*,1.6,-28.4,2.7,20.0,14.1,37.0,8.36,51.3*
Cc1ccc(N2C(=O)c3ccc(C(=O)N4CCN(Cc5ccccc5)CC4)cc3C2=O)cc1,.,.,.,-9.8,.,.,.,.,.
Cc1cc(C)c(C#N)c(Sc2ccc(N)cc2)n1,0.4,-0.2,8.1,2.7,-11.6,.,.,.,.
CCCCSc1nnc(-c2ccc(C)cc2)c2ccccc12,92.5*,3.0,-10.2,0.9,-11.9,25.4,39.9,-2.19,-4.39
O=C(N/N=C1\CCCc2c1[nH]c1ccc([N+](=O)[O-])cc21)c1ccncc1,113.8*,0.5,-15.9,-4.8,-12.0,4.4,39.1,-1.14,-0.09
CN1/C(=C\C=C2/SC(=S)N(CC(=O)O)C2=O)C(C)(C)c2ccccc21,-1.3,-0.2,-13.4,i,10.9,.,.,.,.
COCCCNCC1C(Oc2ccc(Cl)cc2)C(=O)N1c1ccccc1C (configuration not stated),18.1,8.7,-10.0,5.3,49.0*,.,.,.,.
COc1ccc(-n2nnnc2SC(C)C(N)=O)cc1 (configuration not stated),1.8,0.4,-31.4,8.6,-0.8,.,.,.,.
CCOc1ccc(OCC)c(NC(=O)C2CCCN(c3nc(C)cc(C)n3)C2)c1 (configuration not stated),101.1*,2.4,-26.2,-5.2,-6.9,7.8,27.6,2.71,9.66
CC12CCCCC1N(O)C(=O)C(=O)N2O (configuration not stated),2.6,0.6,-13.3,0.8,-4.9,.,.,.,.
O=C(Nc1cc(Cl)ccc1Cl)c1ccc(-c2ccccc2)cc1,1.1,-0.2,-7.2,8.0,5.8,.,.,.,.
N#CC(C#N)=C1C=C2C=C(N3CCOCC3)CCC2CC1 (configuration not stated),52.9,169.4*,-13.6,i,-7.5,11.5,50.3*,7.66,24.9
O=C(Nc1cc(C(F)(F)F)ccc1N1CCOCC1)c1ccco1,2.0,0.1,1.2,-26.9,-2.7,.,.,.,.
O=C(COC(=O)c1ccccc1C(=O)c1ccc(Cl)c([N+](=O)[O-])c1)NC1CCCCCC1,7.1,5.5,32.9*,5.1,-30.5,.,.,.,.
O=Cc1c(Cl)[nH]c(=O)n1-c1ccccc1,104.1*,3.6,-3.1,2.4,6.3,2.1,4.5,-0.84,-0.94
CCOc1cc(N2CCOCC2)c(OCC)cc1NC(=O)COC(=O)c1cc(C)cc(C)c1,106.0*,3.6,-9.3,-2.9,-6.6,9.2,44.8,-1.99,-4.29
CCC(=O)NS(=O)(=O)c1ccc(-c2c(-c3ccccc3)noc2C)cc1,.,.,.,0.9,.,.,.,.,.

# Compound activity: PubChem BioAssay, several laboratories
